# Rows were chosen to be rich in hits. Some 3.3% of all compounds tested hit in one or more screens of this group.
# LEDGF integ inh – blockers of LEDGF/p75-dependent integrase strand transfer – biochemical, TR-FRET, high throughput, primary screen; HIV-1 integrase (with human LEDGF/p75); TR-FRET IN-LEDGF/p75 DNA integration, Eu/Cy5; inhibition, % at 3.7 µM; 0.64% of 370,000 active;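 active = inhibition above the screen-wide mean plus 3 SD, cut at about 13% in these data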;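 note: signal is the Cy5 over europium emission ratio at 671 and 618 nm; 0% = plate median of compound wells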
# MBD2 DNA inh – inhibitors of MBD2 binding to methylated DNA, primary screen, biochemical, TR-FRET, DNA-binding domain, human; 0.31% of 370,000 active; inhibition, % at 4.4 µM; Methyl-CpG-binding domain protein 2 (Homo sapiens), Q9UBB5; MBD2 binding to methylated oligonucleotide; in the data active = inhibition above about 13%
# SIAE inh – human SIAE inhibitors, primary screen, biochemical, fluorescence polarization, FP-Rh probe, 1536-well HTS; AID 1053197, 2014; Sialate O-acetylesterase (Homo sapiens), Q9HAT2; 0.69% of 370,000 active; inhibition, % at 9.66 µM; SIAE FP-Rh probe binding;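 active = inhibition above a cutoff: mean of compounds within the control limits plus 3 SD of those, cut at about 17% in these data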;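 note: 0% = plate median of compound wells and 100% = probe without SIAE protein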
# UHRF1 binding – UHRF1 methylated DNA binding inhibitors, primary screen, counter-screen for MBD2 inhibitor project, biochemical, TR-FRET, human UHRF1, single concentration; E3 ubiquitin-protein ligase UHRF1 (Homo sapiens), Q96T88; UHRF1 binding to methylated oligo; inhibition, % at 4.4 µM; 0.75% of 370,000 active; AID 687016, 2013; in the data active = inhibition above about 21%;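 note: UHRF1 SRA domain binding a hemimethylated CpG hairpin DNA probe; 0% = median of test compound wells and 100% = reference inhibitor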
# Target sequence (Q96T88 whole entry, looked up, the tested form may be a part): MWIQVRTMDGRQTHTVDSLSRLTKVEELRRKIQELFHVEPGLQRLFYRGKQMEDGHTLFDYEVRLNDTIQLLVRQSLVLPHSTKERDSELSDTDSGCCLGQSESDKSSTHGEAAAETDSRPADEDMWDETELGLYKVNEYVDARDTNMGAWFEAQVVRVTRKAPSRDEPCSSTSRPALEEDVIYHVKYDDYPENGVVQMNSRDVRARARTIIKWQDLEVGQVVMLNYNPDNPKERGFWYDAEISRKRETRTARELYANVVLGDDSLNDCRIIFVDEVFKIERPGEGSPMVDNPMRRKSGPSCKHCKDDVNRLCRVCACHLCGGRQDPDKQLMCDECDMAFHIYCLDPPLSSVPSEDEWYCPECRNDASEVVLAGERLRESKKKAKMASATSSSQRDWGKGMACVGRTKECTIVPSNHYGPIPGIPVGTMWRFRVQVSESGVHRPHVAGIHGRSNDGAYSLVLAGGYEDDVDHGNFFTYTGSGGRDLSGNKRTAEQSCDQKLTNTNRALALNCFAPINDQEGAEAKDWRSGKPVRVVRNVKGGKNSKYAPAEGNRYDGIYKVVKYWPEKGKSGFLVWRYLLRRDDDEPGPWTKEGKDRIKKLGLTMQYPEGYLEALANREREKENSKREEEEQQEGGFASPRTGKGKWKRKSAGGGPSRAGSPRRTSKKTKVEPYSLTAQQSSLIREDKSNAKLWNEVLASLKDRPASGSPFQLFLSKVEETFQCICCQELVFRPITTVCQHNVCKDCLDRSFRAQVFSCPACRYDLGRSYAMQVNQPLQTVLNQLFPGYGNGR
# PRMT1 inh – PRMT1 methyltransferase inhibitors, primary screen, biochemical, fluorescence polarization. recombinant PRMT1, activity-based probe fluorescence polarization. inhibition, % at 2.79 µM. 1.3% of 370,000 active;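 active = inhibition above about 21% made by adding two undisclosed values, limit read from the data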
# TDP2 inh – human TDP2 enzyme inhibitors, primary screen, biochemical, epi absorbance, recombinant enzyme; Tyrosyl-DNA phosphodiesterase 2 (Homo sapiens), O95551; T5PNP hydrolysis, p-nitrophenol absorbance 415 nm; inhibition, % at 12.8 µM; 0.34% of 370,000 active; AID 720702, 2013;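 active = inhibition above the mean of all tested compounds plus 3 SD, set per campaign, cut at about 25% in these data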;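 note: 0% = DMSO with enzyme and 100% = buffer with substrate but no TDP2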
#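 System: recombinant human TDP2 / Amount: 120 nM TDP2 per well / Also added: 5 mM T5PNP chromogenic substrate / Doses: 12.8 µM single point, 1% DMSO / Incubation: 2 h at 37 °C / Detection: p-Nitrophenol epi absorbance / Evaluation: % inhibition relative to enzyme-containing and enzyme-free wells / Repeats: singlicate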
# IN multimer up – HIV-1 IN multimer formation enhancers, counter-screen for LEDGF/p75 integration inhibitor project, biochemical, TR-FRET. shares compounds with LEDGF integ inh. TR-FRET HIV-1 integrase multimerization. activation, % at 7.7 µM. 17% of 2,000 active; in the data active = activation above about 8.9%
# TRFRET interf – TR-FRET optical interference artefacts, confirmation, artefact control for LEDGF/p75-dependent integration inhibitor project, biochemical, HIV-1 IN multimerization | shares compounds with LEDGF integ inh | TR-FRET optical interference counterscreen | inhibition, % at 7.7 µM | 2,000 tested, under 10 active;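 active = inhibition above the mean over all tested compounds plus 3 SD, which no compound reached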;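 note: 0% = integrase with antibodies and DMSO and 100% = antibodies without integrase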
# IN-LEDGF confirm – inhibitors of HIV-1 IN-LEDGF/p75 DNA integration, confirmation, biochemical, TR-FRET | inhibition, % at 3.7 µM | TR-FRET LEDGF/p75-dependent HIV-1 integration | 36% of 2,000 active | shares compounds with LEDGF integ inh; in the data active = inhibition above about 14%
# SIAE inh conf – human SIAE inhibitors, retest, confirmation, biochemical, fluorescence polarization, FP-Rh probe, triplicate. shares compounds with SIAE inh. SIAE FP-Rh activity-based probe. inhibition, % at 9.66 µM. 13% of 2,300 active. AID 1117263, 2014;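 active = mean inhibition of the replicates above the hit cutoff set in the primary screen, cut at about 17% in these data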;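 note: 0% = SIAE with DMSO and probe and 100% = probe without SIAE; inhibitors lower polarization as more probe stays unbound to SIAE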
# Starred values were filed as active, the others as inactive; . = not tested or not shown.
SMILES,LEDGF integ inh,MBD2 DNA inh,SIAE inh,UHRF1 binding,PRMT1 inh,TDP2 inh,IN multimer up,TRFRET interf,IN-LEDGF confirm,others
CCOC(=O)[C@@]1(C#N)[C@@H]2C=CC(C(N)=O)=CN2[C@@H](C(N)=O)[C@@H]1c1cccc(Cl)c1,1,1,21*,-5,2,13,.,.,.,SIAE inh conf=0
Cc1cccc(OCCn2cccc2/C=C2/C(=O)NC(=O)N(Cc3ccco3)C2=O)c1,50*,4,12,49*,10,8,4,-15,24*,
CCOP(=O)(OCC)C(NC(=O)c1ccccc1)C(Cl)(Cl)Cl (stereo unspecified),-2,-2,3,1,0,4,.,.,.,
Clc1ccc(OCC#CCN2CCOCC2)cc1,24*,1,3,-2,-2,4,0,0,3,
CC/C(=N\NC(=O)c1ccccc1)c1c(O)n(C2CCCCC2)c(=O)[nH]c1=O,3,3,18*,-6,13,16,.,.,.,SIAE inh conf=4
Cc1cc(C)cc(OCCOc2cccc(C=C3C(=O)NC(=O)NC3=O)c2)c1,2,-5,-3,-4,6,-7,.,.,.,
Cc1cc(N=Nc2ccccc2C)ccc1N,0,-3,32*,2,-3,-10,.,.,.,SIAE inh conf=1
O=C(CN1C(=O)[C@@H](Cc2c[nH]c3ccccc23)N=C(c2ccccc2)c2ccccc21)NC1CCCCC1,0,-4,2,-4,0,-3,.,.,.,
CN(C)[C@@H]1C(=O)C(C(N)=O)=C(O)[C@@]2(O)C(=O)C3=C(O)c4c(O)cccc4[C@@](C)(O)C3C[C@@H]12 (stereo partly specified),18*,-2,14,11,19,6,5,-26,3,
CN1C(=O)[C@@]23C[C@]4(c5c[nH]c6ccccc56)c5ccccc5N(S(=O)(=O)c5ccccc5)[C@@H]4N2C(=O)[C@@H]1SS3,1,-1,3,-20,1,6,.,.,.,
Cc1ccc(OCC(=O)Nc2ccc(Cl)cc2C(=O)c2ccccc2)cc1,-2,0,-1,4,1,-2,.,.,.,
Cc1cc(/C=C2/C(=O)NC(=O)N(Cc3ccco3)C2=O)c(C)n1-c1ccccc1,53*,7,-13,45*,18,-10,1,-4,11,
CCN(C)C(C)Cc1cccc(C(F)(F)F)c1 (stereo unspecified),0,-1,6,1,-4,-17,.,.,.,
COC(=O)C1C(OC(=O)c2ccccc2)CC2CCC1[N+]2(C)C (stereo unspecified),3,-2,2,-1,0,1,.,.,.,
N#CCC[C@H]1CC[C@]2(CCCN(Cc3ccccn3)C2)O1,-1,-6,4,-2,-1,-10,.,.,.,
Brc1csc(N2CCNCC2)n1,0,0,0,0,3,3,.,.,.,
COc1ccc(C(=O)NC(=S)N2C[C@H]3C[C@H](C2)c2cccc(=O)n2C3)cc1OC,-5,6,0,2,-2,0,.,.,.,
Cc1ccc(S(=O)(=O)NCCC(=O)Nc2ccc(Cl)cc2C(=O)c2ccccc2)cc1,28*,-2,-7,0,1,1,1,-6,-2,
CN1C(=O)NC(=O)[C@]2(Cc3ccccc3N3CCN(c4ccccc4)CC32)C1=O (stereo partly specified),40*,0,-2,0,8,11,0,-1,4,
CCN[C@@H](C)Cc1cccc(C(F)(F)F)c1,1,2,19*,-3,0,5,.,.,.,SIAE inh conf=3
NP(=O)(OCCCCc1ccccc1)Oc1ccccc1Cl (stereo unspecified),0,0,43*,-2,-1,-9,.,.,.,SIAE inh conf=38*
O=c1c([N+](=O)[O-])cn(O)cc1[N+](=O)[O-],2,-6,5,-6,-1,3,.,.,.,
O=C(NCCN1CCC2(CC1)C(=O)NCN2c1ccccc1)c1ccc(F)cc1F,6,3,6,1,1,1,.,.,.,
N#CC(=C(O)c1ccc(S(=O)(=O)N(CCCl)CCCl)cc1)c1nc2ccccc2[nH]1,-3,3,-1,3,1,2,.,.,.,
Cc1cc(/C=C2\C(=O)NC(=O)N(c3ccc(Cl)cc3)C2=O)c(C)n1-c1cccc(C(=O)O)c1,10,5,0,6,21,0,.,.,.,
Cc1ccc(S(=O)(=O)Nc2cc(C(=O)N3CCC4(CC3)OCCO4)ccc2N2CCCCC2)cc1,16*,-2,0,-1,1,1,-1,2,-1,
c1cc2c(cc1-c1ccc3c(c1)OCO3)CNCc1cnnn1-2,3,-2,1,-2,1,4,.,.,.,
CCCCn1nnnc1C(CCc1ccccc1)N1CCC(n2c(=O)[nH]c3ccccc32)CC1 (stereo unspecified),20*,8,-4,1,4,4,0,0,-3,
